From ChEMBL document CHEMBL4842367, “Strategies toward Discovery of Potent and Orally Bioavailable Proteolysis Targeting Chimera Degraders of Androgen Receptor for the Treatment of Prostate Cancer” (J Med Chem, 2021)
Active and inactive are the calls of the source. No cut-off for these calls is given here.

Experiments:
[1] = Tmax in ICR mouse at 5 mg/kg, po measured up to 24 hrs by LC-MS/MS analysis; type: ADME, organism-based; conditions: in vivo
Method in brief: (§1)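 Male ICR mice, single oral gavage (3 or 5 mg/kg) in 5% DMSO/10% solutol/85% saline, three mice per group. Separate IV tail-vein bolus group (1 or 2 mg/kg) in the same vehicle. Blood sampled at 0.083–24 h, one sample per mouse, plasma diluted threefold and analysed by LC–MS/MS; noncompartmental parameters.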

[2] = molecular target: Protein cereblon/Androgen receptor (Homo sapiens, UniProt P10275+Q96SW2); test: Protac activity at CRBN/AR in human VCaP cells assessed as induction of AR degradation measured after 24 hrs by western blot analysis
[3] = Half life in ICR mouse at 2 mg/kg, iv measured up to 24 hrs by LC-MS/MS analysis; type: ADME, organism-based; conditions: in vivo
Method in brief: (§2)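 Male ICR mice received a single tail-vein IV bolus in 5% DMSO/10% solutol/85% saline at 5 mL/kg. Blood was taken at 0.083, 0.25, 0.5, 1, 2, 4, 6, 8 and 24 h, with n = 3 per time point and each mouse sampled once. Plasma supernatant was diluted three times with water and analysed by LC-MS/MS, and terminal T1/2 was derived noncompartmentally.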

[4] = Oral bioavailability in ICR mouse at 5 mg/kg measured up to 24 hrs by LC-MS/MS analysis; type: ADME, organism-based; conditions: in vivo; method in brief: as §1
Mus musculus [5] = test: Reduction in AR protein level in tumor of human VCaP cells xenografted in SCID mouse at 20 mg/kg, po single dose measured after 24 hrs by Western blot analysis; type: functional, organism-based
Method in brief: (§3)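 SCID mice bearing VCaP xenografts given one oral dose of 20 mg/kg; tumors harvested at 6 and 24 h after dosing and AR protein measured by Western blot with GAPDH loading control.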

[6] = Plasma concentration in human VCaP cells xenografted in SCID mouse at 20 mg/kg, po single dose measured after 6 hrs by LC-MS/MS analysis; type: ADME, organism-based
Method in brief: (§4)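 Single oral gavage, 20 mg/kg in 100% PEG200, to male SCID mice bearing one VCaP tumor each (about 200 mm³). Plasma and tumor taken at 6 and 24 h, three mice per time point. Tumors frozen, ground in liquid nitrogen, homogenized in water/acetonitrile 4:1, precipitated with cold acetonitrile; analysis by positive-ion MRM LC–MS/MS.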

[7] = Plasma concentration in human VCaP cells xenografted in SCID mouse at 20 mg/kg, po single dose measured after 24 hrs by LC-MS/MS analysis; type: ADME, organism-based; method in brief: as §4
[8] = Drug uptake in human VCaP cells xenografted in SCID mouse tumor tissue at 20 mg/kg, po single dose measured after 6 hrs by LC-MS/MS analysis; type: ADME, organism-based, Neoplasm; conditions: in vivo; method in brief: as §4
[9] = Drug uptake in human VCaP cells xenografted in SCID mouse tumor tissue at 20 mg/kg, po single dose measured after 24 hrs by LC-MS/MS analysis; type: ADME, organism-based, Neoplasm; conditions: in vivo
Method in brief: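 Male CB17 SCID mice carried subcutaneous VCaP xenografts, implanted as 5 × 10⁶ cells in Matrigel, grown to about 200 mm³. Mice received a single oral gavage of 20 mg/kg in 100% PEG200. Tumors were collected at 6 and 24 h, three mice per time point, and frozen. They were homogenized in water/acetonitrile 4:1, protein-precipitated with cold acetonitrile, and assayed by LC-MS/MS (positive-ion MRM). Values are mean ± SD.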

VCaP [10] = test: Growth inhibition of human VCaP cells assessed as cell viability measured after 4 days in presence of R1881 by WST-8 assay; type: functional, cell-based; conditions: 96 h
Method in brief: (§5)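 LNCaP and VCaP cells exposed to compounds for 4 days in charcoal-stripped medium containing 0.1 nM R1881; viability read by WST-8 assay.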

LNCaP [11] = test: Growth inhibition of human LNCaP cells assessed as cell viability measured after 4 days in presence of R1881 by WST-8 assay; type: functional, cell-based; conditions: 96 h; method in brief: as §5
VCaP [12] = test: Suppression of PSA gene expression in human VCaP cells assessed as mRNA level treated for 24 hrs by qRT-PCR analysis; type: functional, cell-based; conditions: dose 1-1000 nM
Method in brief: (§6)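 VCaP and LNCaP cells treated 24 h; PSA (KLK3) and TMPRSS2 mRNA quantified by TaqMan qRT-PCR, comparative CT method relative to GAPDH and then vehicle control.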

VCaP [13] = test: Suppression of TMPRSS2 gene expression in human VCaP cells assessed as mRNA level treated for 24 hrs by qRT-PCR analysis; type: functional, cell-based; conditions: dose 1-1000 nM; method in brief: as §6
LNCaP [14] = test: Suppression of PSA gene expression in human LNCaP cells assessed as mRNA level treated for 24 hrs by qRT-PCR analysis; type: functional, cell-based; conditions: dose 1-1000 nM; method in brief: as §6
LNCaP [15] = test: Suppression of TMPRSS2 gene expression in human LNCaP cells assessed as mRNA level treated for 24 hrs by qRT-PCR analysis; type: functional, cell-based; conditions: dose 1-1000 nM; method in brief: as §6
Mus musculus [16] = test: Reduction in AR protein level in human VCaP cells xenografted in SCID mouse tumor tissue at 10 mg/kg, po for 3 days measured after 3 to 24 hrs of treatment by Western blot analysis; type: functional, organism-based; conditions: time 3.0 day
Method in brief: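 SCID mice with VCaP xenografts gavaged 10 mg/kg daily for 3 days; tumors collected at 3, 6 and 24 h after the last dose for Western blot of AR, GAPDH as loading control.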

[17] = Reduction in PSA gene expression in human VCaP cells xenografted in SCID mouse tumor tissue assessed as reduction in mRNA level at 10 mg/kg, po for 3 days measured after 3 hrs of treatment by […]; type: functional; conditions: 72 h, time 3 day
Method in brief: (§7)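 VCaP xenograft-bearing SCID mice dosed orally at 10 mg/kg daily for 3 days; tumors taken 3 h after the last dose. PSA, TMPRSS2 and FKBP5 mRNA measured by TaqMan qRT-PCR, comparative CT normalized to GAPDH and to vehicle control.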

[18] = Reduction in TMPRSS2 gene expression in human VCaP cells xenografted in SCID mouse tumor tissue assessed as reduction in mRNA level at 10 mg/kg, po for 3 days measured after 3 hrs of treatment by […]; type: functional; conditions: 72 h, time 3 day; method in brief: as §7
[19] = Reduction in FKBPS gene expression in human VCaP cells xenografted in SCID mouse tumor tissue assessed as reduction in mRNA level at 10 mg/kg, po for 3 days measured after 3 hrs of treatment by […]; type: functional; conditions: 72 h, time 3 day; method in brief: as §7
VCaP [20] = test: Antitumor activity against human VCaP cells xenografted in SCID mouse assessed as tumor growth inhibition at 40 mg/kg, po measured on day 21 relative to control; type: functional; conditions: 504 h, read-out: TGI
Method in brief: (§8)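 Male CB17 SCID mice implanted s.c. with 5 × 10⁶ VCaP cells in Matrigel; at average tumor volume 150 mm³, size-matched and randomized, seven per group. Oral gavage daily for 21 days in 100% PEG200. Tumors measured 2–3 times weekly, volume = length × width²/2; TGI (%) = (Vc − Vt)/(Vc − Vo) × 100 using group medians at start and end.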

VCaP [21] = test: Antitumor activity against human VCaP cells xenografted in SCID mouse assessed as tumor growth inhibition at 10 mg/kg, po measured on day 21 relative to control; type: functional; conditions: 504 h, read-out: TGI; method in brief: as §8
VCaP [22] = test: Antitumor activity against human VCaP cells xenografted in SCID mouse assessed as tumor growth inhibition at 20 mg/kg, po measured on day 21 relative to control; type: functional; conditions: 504 h, read-out: TGI; method in brief: as §8
[23] = Toxicity in SCID mouse xenografted with human VCaP cells assessed as weight loss at 40 mg/kg, po measured on day 21; type: organism-based; conditions: in vivo
Method in brief: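 Male CB17 SCID mice bearing s.c. VCaP xenografts, randomized at about 150 mm³ (seven per group), gavaged daily for 21 days in 100% PEG200; body weights recorded 2–3 times per week to follow maximum weight loss.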

Mus musculus [24] = test: Reduction in AR protein level in tumor of human VCaP cells xenografted in SCID mouse at 20 mg/kg, po single dose measured after 6 hrs by Western blot analysis; type: functional, organism-based; method in brief: as §3
[25] = Half life in ICR mouse at 1 mg/kg, iv measured up to 24 hrs by LC-MS/MS analysis; type: ADME, organism-based; conditions: in vivo; method in brief: as §2
[26] = Tmax in ICR mouse at 3 mg/kg, po measured up to 24 hrs by LC-MS/MS analysis; type: ADME, organism-based; conditions: in vivo; method in brief: as §1
[27] = Oral bioavailability in ICR mouse at 3 mg/kg measured up to 24 hrs by LC-MS/MS analysis; type: ADME, organism-based; conditions: in vivo; method in brief: as §1

Protein cereblon/Androgen receptor, sequence (P10275 whole entry): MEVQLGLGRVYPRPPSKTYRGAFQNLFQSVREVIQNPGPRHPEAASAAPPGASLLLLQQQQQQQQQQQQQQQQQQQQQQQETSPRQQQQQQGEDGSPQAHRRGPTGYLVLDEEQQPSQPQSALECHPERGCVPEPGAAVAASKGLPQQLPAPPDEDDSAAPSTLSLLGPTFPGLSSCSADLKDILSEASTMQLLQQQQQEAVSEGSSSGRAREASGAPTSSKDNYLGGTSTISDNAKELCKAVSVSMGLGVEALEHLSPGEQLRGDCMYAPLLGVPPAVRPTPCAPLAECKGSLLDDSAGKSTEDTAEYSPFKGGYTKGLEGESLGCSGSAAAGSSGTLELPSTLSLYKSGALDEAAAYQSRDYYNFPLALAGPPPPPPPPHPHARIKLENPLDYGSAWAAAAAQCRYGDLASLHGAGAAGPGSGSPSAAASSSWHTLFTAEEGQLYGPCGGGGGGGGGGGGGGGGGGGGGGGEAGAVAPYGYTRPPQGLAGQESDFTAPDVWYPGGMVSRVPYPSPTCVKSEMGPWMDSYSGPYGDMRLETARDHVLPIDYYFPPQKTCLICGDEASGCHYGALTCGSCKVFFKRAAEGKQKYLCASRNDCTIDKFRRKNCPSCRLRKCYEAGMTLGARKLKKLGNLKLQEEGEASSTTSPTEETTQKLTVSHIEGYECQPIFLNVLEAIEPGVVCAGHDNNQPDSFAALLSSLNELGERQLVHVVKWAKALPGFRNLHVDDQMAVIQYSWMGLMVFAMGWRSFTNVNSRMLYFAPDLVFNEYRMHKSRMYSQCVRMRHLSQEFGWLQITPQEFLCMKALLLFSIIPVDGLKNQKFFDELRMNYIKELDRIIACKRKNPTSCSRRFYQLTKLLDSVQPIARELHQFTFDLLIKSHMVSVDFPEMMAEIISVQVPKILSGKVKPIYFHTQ
Protein cereblon/Androgen receptor, sequence (Q96SW2 whole entry): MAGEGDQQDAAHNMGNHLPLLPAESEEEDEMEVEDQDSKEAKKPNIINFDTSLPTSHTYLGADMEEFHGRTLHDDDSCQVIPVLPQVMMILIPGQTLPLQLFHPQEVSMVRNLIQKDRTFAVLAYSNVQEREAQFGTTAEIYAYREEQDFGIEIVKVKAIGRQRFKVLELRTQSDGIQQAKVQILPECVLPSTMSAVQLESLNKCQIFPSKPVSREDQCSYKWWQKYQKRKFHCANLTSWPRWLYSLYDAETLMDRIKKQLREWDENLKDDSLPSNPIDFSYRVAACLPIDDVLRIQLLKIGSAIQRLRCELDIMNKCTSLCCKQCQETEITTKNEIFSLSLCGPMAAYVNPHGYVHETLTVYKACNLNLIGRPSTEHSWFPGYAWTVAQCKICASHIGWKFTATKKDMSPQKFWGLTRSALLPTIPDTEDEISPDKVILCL

Tmax [1] [h] | EC50 [2] [nM] | F [4] [%] | concentration at 6 h [6] [ng/mL] | concentration at 24 h [7] [ng/mL] | Drug uptake [8] | Drug uptake [9] [ng/g] | IC50 (VCaP [10]) [nM] | IC50 (LNCaP [11]) [nM] | SMILES | Activity (Mus musculus [5]) | other results
4 | 0.2 | 75 | 1360 | 1670 | 718 ng/g | 1740 |  |  | CC1(C)[C@H](NC(=O)c2ccc(N3CCN(CC4CN(c5ccc6c(c5)C(=O)N(C5CCC(=O)NC5=O)C6=O)C4)CC3)cc2)C(C)(C)[C@H]1Oc1ccc(C#N)c(Cl)c1 (stereo partly drawn) | Active | t1/2 [3]: 17.8 h
 |  |  |  |  |  |  | 783 | 237 | CN1C(=O)CCC(N2C(=O)c3ccc(N4CCC(CN5CCN(c6ccc(C(=O)N[C@H]7C(C)(C)[C@H](Oc8ccc(C#N)c(Cl)c8)C7(C)C)cc6)CC5)CC4)cc3C2=O)C1=O (stereo partly drawn) |  | 
4.7 | 0.3 | 67 | 1510 | 1660 | 635 ng/g | 1510 | 4 | 5 | CC1(C)[C@H](NC(=O)c2ccc(N3CCN(CC4CCN(c5ccc6c(c5)C(=O)N(C5CCC(=O)NC5=O)C6=O)CC4)CC3)cc2)C(C)(C)[C@H]1Oc1ccc(C#N)c(Cl)c1 (stereo partly drawn) | Active | Activity (VCaP [12]): Dose-Dependent Effect; Activity (VCaP [13]): Dose-Dependent Effect; Activity (LNCaP [14]): Dose-Dependent Effect; Activity (LNCaP [15]): Dose-Dependent Effect; Activity (Mus musculus [16]): Active; inhibition in vivo at 10 mg/kg [17]: > 50%; inhibition in vivo at 10 mg/kg [18]: > 50%; inhibition in vivo at 10 mg/kg [19]: > 50%; inhibition in vivo at 40 mg/kg (VCaP [20]): 63%; inhibition in vivo at 10 mg/kg (VCaP [21]): 46%; inhibition in vivo at 20 mg/kg (VCaP [22]): 69%; Activity [23]: ≤ 5%
 |  |  |  |  |  |  |  |  | CNC(=O)c1ccc(N2C(=S)N(c3ccc(C#N)c(C(F)(F)F)c3)C(=O)C2(C)C)cc1F [ENZALUTAMIDE] |  | inhibition in vivo at 40 mg/kg (VCaP [20]): 39%
 | 0.4 |  |  |  |  |  |  |  | CC1(C)[C@H](NC(=O)c2ccc(N3CCC(CN4CCN(c5ccc6c(c5)C(=O)N(C5CCC(=O)NC5=O)C6=O)CC4)CC3)cc2)C(C)(C)[C@H]1Oc1ccc(C#N)c(Cl)c1 (stereo partly drawn) |  | t1/2 [25]: 25.5 h; Tmax [26]: 4.7 h; F [27]: 33%
 | 0.1 |  |  |  |  |  |  |  | CC1(C)[C@H](NC(=O)c2ccc(N3CCC(N4CCN(c5ccc6c(c5)C(=O)N(C5CCC(=O)NC5=O)C6=O)CC4)CC3)cc2)C(C)(C)[C@H]1Oc1ccc(C#N)c(Cl)c1 (stereo partly drawn) |  | t1/2 [25]: 21 h; Tmax [26]: 6 h; F [27]: 24%

SMILES | Tmax [1] [h] | EC50 [2] [nM] | F [4] [%] | concentration at 6 h [6] [ng/mL] | concentration at 24 h [7] [ng/mL] | Drug uptake [8] | Drug uptake [9] [ng/g] | IC50 (VCaP [10]) [nM] | IC50 (LNCaP [11]) [nM] | Activity (Mus musculus [5]) | other results
CN1CCN(c2ccc(C(=O)N[C@H]3C(C)(C)[C@H](Oc4ccc(C#N)c(Cl)c4)C3(C)C)cc2)CC1 |  |  |  |  |  |  |  | 49 | 81 |  | 
CC1(C)[C@H](NC(=O)c2ccc(N3CCN(C4CCN(c5ccc6c(c5)C(=O)N(C5CCC(=O)NC5=O)C6=O)CC4)CC3)cc2)C(C)(C)[C@H]1Oc1ccc(C#N)c(Cl)c1 (stereo partly drawn) | 4 | 0.8 | 37 | 803 | 776 | 315 ng/kg | 685 |  |  | Active | Activity (Mus musculus [24]): Active
